Reference: ChEMBL document CHEMBL1649548, “Pharmacodynamics of SMP-601 (PTZ601) against vancomycin-resistant Enterococcus faecium and methicillin-resistant Staphylococcus aureus in neutropenic murine thigh infection models” (Antimicrob Agents Chemother, 2009)
Values after ≈ are worked out from the molar mass of the structure shown. Active and inactive are the calls of the source. The calls are words filed in the database; no cut-off is given here.

Key:
[1] = fT>MIC required for bacteriostatic effect in vancomycin-resistant Enterococcus faecium TL-3621-infected mouse; assay type: functional
Summary of the method: (§1)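 Neutropenic ICR mice (cyclophosphamide), thighs inoculated with ~10^5–10^6 CFU/ml in BHIB with 1% carrageenan 2 h before therapy. Total 2.5–640 mg/kg sc over 24 h in 1–12 doses, with cilastatin 100 mg/kg.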

[2] = fT>MIC required for inducing 1-log killing effect in methicillin-resistant Staphylococcus aureus TL-3677-infected mouse; assay type: functional
[3] = fT>MIC required for inducing 2-log killing effect in methicillin-resistant Staphylococcus aureus TL-3677-infected mouse; assay type: functional
[4] = fT>MIC required for inducing 2-log killing effect in vancomycin-resistant Enterococcus faecium TL-3273-infected mouse; assay type: functional; summary of the method: as §1
[5] = fT>MIC required for bacteriostatic effect in vancomycin-resistant Enterococcus faecium TL-3273-infected mouse; assay type: functional; summary of the method: as §1
[6] = Protein binding in mouse serum at 30 ug/ml by ultrafiltration method; assay type: ADME, cell-free; details: read-out: PB (converted)
[7] = fT>MIC required for inducing 1-log killing effect in vancomycin-resistant Enterococcus faecium TL-3273-infected mouse; assay type: functional; summary of the method: as §1
[8] = system: Staphylococcus aureus; assay: Antibacterial activity against methicillin-resistant Staphylococcus aureus TL-3677 by broth microdilution method; assay type: functional
Summary of the method: (§2)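 CLSI broth microdilution in cation-adjusted Mueller-Hinton broth; final inoculum approx. 10^5 CFU/well.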

[9] = fT>MIC required for bacteriostatic effect in methicillin-resistant Staphylococcus aureus SP-12249-infected mouse; assay type: functional
[10] = fT>MIC required for inducing 1-log killing effect in methicillin-resistant Staphylococcus aureus SP-12249-infected mouse; assay type: functional
[11] = system: Enterococcus faecium; assay: Antibacterial activity against vancomycin-resistant Enterococcus faecium TL-3273 by broth microdilution method; assay type: functional; summary of the method: as §2
[12] = system: Enterococcus faecium; assay: Antibacterial activity against vancomycin-resistant Enterococcus faecium TL-3621 by broth microdilution method; assay type: functional; summary of the method: as §2
[13] = fT>MIC required for bacteriostatic effect in methicillin-resistant Staphylococcus aureus TL-3677-infected mouse; assay type: functional
[14] = Protein binding in mouse serum at 10 ug/ml by ultrafiltration method; assay type: ADME, cell-free; details: read-out: PB (converted)
[15] = system: Staphylococcus aureus; assay: Antibacterial activity against methicillin-resistant Staphylococcus aureus SP-12249 by broth microdilution method; assay type: functional; summary of the method: as §2
[16] = fT>MIC required for inducing 2-log killing effect in vancomycin-resistant Enterococcus faecium TL-3621-infected mouse; assay type: functional; summary of the method: as §1
[17] = fT>MIC required for inducing 2-log killing effect in methicillin-resistant Staphylococcus aureus SP-12249-infected mouse; assay type: functional
[18] = fT>MIC required for inducing 1-log killing effect in vancomycin-resistant Enterococcus faecium TL-3621-infected mouse; assay type: functional; summary of the method: as §1
[19] = Protein binding in mouse serum at 100 ug/ml by ultrafiltration method; assay type: ADME, cell-free; details: read-out: PB (converted)
[20] = system: Enterococcus faecium; assay: Antibacterial activity against vancomycin-resistant Enterococcus faecium TL-3273 infected in ICR mouse assessed as reduction in bacterial burden at 2.5 to 640 mg/kg, sc in presence of 1% carrageenan; assay type: functional, organism-based
Summary of the method: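 Male ICR mice made neutropenic with cyclophosphamide sc (150 mg/kg day −4, 100 mg/kg day −1). Thighs inoculated with ~10^5–10^6 CFU/ml in BHIB plus 1% carrageenan, 2 h before therapy. Total 2.5–640 mg/kg sc over 24 h in 1–12 divided doses, each with cilastatin 100 mg/kg. Thighs homogenised at 24 h, CFU plated; two mice (four thighs) per group.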

[21] = system: Enterococcus faecium; assay: Antibacterial activity against vancomycin-resistant Enterococcus faecium TL-3273 at 0.5 to 8 ug/mL by time-kill analysis in presence of 1% carrageenan; assay type: functional, organism-based

C[C@H]1C=C(c2csc(SC3=C(C(=O)O)N4C(=O)[C@H]([C@@H](C)O)[C@H]4[C@H]3C)n2)CN1 [RAZUPENEM]
fT>MIC [1]: 10%
fT>MIC [2]: 27%
fT>MIC [3]: 32%
fT>MIC [4]: 16%
fT>MIC [5]: 9%
fraction unbound at 30 ug/ml [6]: 0.24
fT>MIC [7]: 12%
MIC [8]: 0.12 µg/mL (≈ 0.294 µM)
fT>MIC [9]: 23%
fT>MIC [10]: 30%
MIC [11]: 2 µg/mL (≈ 4.91 µM)
MIC [12]: 2 µg/mL (≈ 4.91 µM)
fT>MIC [13]: 23%
fraction unbound at 10 ug/ml [14]: 0.25
MIC [15]: 1 µg/mL (≈ 2.45 µM)
fT>MIC [16]: 19%
fT>MIC [17]: 37%
fT>MIC [18]: 14%
fraction unbound at 100 ug/ml [19]: 0.22
Activity [20]: Active
Activity [21]: Active
